The text below walks through data of PubChem BioAssay.

The source made the active and inactive calls.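 Rule for the calls: active = GFP response above 150% of the DMSO control; inconclusive = fewer than 70 events counted in any yeast strain; inactive = the rest.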

One test can be described thus: hit retest on RPL19A-GFP reporter strain – cell-based, S. cerevisiae, flow cytometry, cherry picks, mother/daughter gates, confirmation (AID 2270). Particulars: 3 h, measured here: mother cell gate, at 10 µM, stronger effect = lower value, 100 = same GFP as DMSO wells. On the technique in general: In flow cytometry, cells or beads pass a laser one at a time.
`Cc1cccn2c(=O)c(/C=C(\C#N)C(N)=O)c(N3CCN(Cc4ccc5c(c4)OCO5)CC3)nc12` yielded a GFP response vs DMSO of 102%.

The compound `O=S(=O)(CCN(CCS(=O)(=O)C(F)(F)F)CC1CCCO1)C(F)(F)F` (stereo not given) returned a GFP response vs DMSO of 86.3%.

The compound `COc1cc(NC(=O)C(C)C)ccc1NC(=O)c1cc2ccccc2o1` yielded a GFP response vs DMSO of 103%.

Turning to `COc1cc(/C=C2/N=C(c3ccccc3)OC2=O)c(F)cc1OCc1ccccc1`, the GFP response vs DMSO is 98%.

`Cc1cccc(C)c1OCCOC(=O)c1n[nH]c2ccccc12` registered a GFP response vs DMSO of 100%.

The compound `Cc1ccc(/C=N\NC(=O)c2cc(OCC(F)(F)F)ccc2OCC(F)(F)F)cc1` came in with a GFP response vs DMSO of 100%.

As to `CCOCCCNC(=O)/C(C#N)=C/c1ccc([N+](=O)[O-])o1`, the GFP response vs DMSO is 87.9%.

`O=c1[nH]c(CN2CCCCC2)nc2c1C1(CCCCC1)Cc1ccccc1-2` registered a GFP response vs DMSO of 100%.

Compound `CSC1=NC(=O)/C(=C/c2ccc(SC)cc2)S1` yielded a GFP response vs DMSO of 92.5%.

As to `COC(=O)Nc1c(-c2ccccc2)nc2ccccn12`, the GFP response vs DMSO is 98.9%.

In the case of `CCCc1[nH]nc2c1C(c1ccc(O)c(OC)c1)C(C#N)=C(N)O2` (stereo not given), the GFP response vs DMSO was determined as 103%.

`CCc1ccc2c(c1)/C(=C/C(=O)c1cccs1)C(=O)N2`: the GFP response vs DMSO was 87.7%.

Turning to `CCN(C(=O)c1ccccc1Cl)c1ccccc1`, the GFP response vs DMSO was found to be 98%.

As for `COCCNc1c(-c2ccc(O)cc2)nc2ccc(Cl)cn12`, the GFP response vs DMSO turned out to be 97.7%.

`CC(C)(C)c1ccc(C(=O)N/N=C/c2cccc(Cl)c2)cc1` gave a GFP response vs DMSO of 95.4%.

Turning to `O=C(COC(=O)C1CCN(c2ccc(C(F)(F)F)cn2)CC1)Nc1cccc(F)c1`, the GFP response vs DMSO came to 96.1%.

As for `COc1ccc(Cc2nnc(NC(=O)c3ccccc3F)s2)cc1`, the GFP response vs DMSO is 98.5%.

Take `COC(=O)c1cccc(-n2c(CCC(=O)O)ccc2-c2cccs2)c1`: the GFP response vs DMSO was found to be 100%.

In turn, `CC(=O)Oc1ccc(/C=c2\sc3ncnn3c2=O)cc1` returned a GFP response vs DMSO of 97.8%.

`CCNC(=O)c1c(O)c2cccc3c2n(c1=O)CC3` had a GFP response vs DMSO of 103%.

`Cc1ccc(C(=O)NNC(=S)NC(=O)c2ccco2)cc1` returned a GFP response vs DMSO of 109%.

The compound `CCOC(=O)c1sc(NC(=O)CN2C(=O)c3cccc4cccc(c34)C2=O)nc1C` showed a GFP response vs DMSO of 96.9%.

Consider `Cc1ccc(NC(=O)c2ccccc2O)cc1`, for which the GFP response vs DMSO is 102%.

In turn, `O=C(NCCN1CCOCC1)c1ccc(CS(=O)(=O)Cc2ccccc2F)o1` had a GFP response vs DMSO of 99.7%.

As for `Cc1ccc(-n2nnnc2C(Cl)(Cl)c2nnnn2-c2ccc(C)cc2)cc1`, the GFP response vs DMSO was 98.6%.

The compound `COc1ccc(CC(=O)Oc2ccccc2C)cc1` returned a GFP response vs DMSO of 98.3%.

Compound `Cc1ccc(S(=O)(=O)N(Cc2ccccc2)Cc2ccco2)cc1` registered a GFP response vs DMSO of 104%.

The compound `Cc1cc(NC(=O)c2cccnc2Cl)ccc1NC(=O)c1cc2ccccc2o1` registered a GFP response vs DMSO of 94.5%.

Consider `Cc1ccc(NC(=O)CCCSc2nc3ccccc3[nH]2)cc1`, for which the GFP response vs DMSO was found to be 100%.

In turn, `Cc1ccc(C(=O)Sc2cccccc2=O)cc1` gave a GFP response vs DMSO of 99%.

Take `COc1ccccc1-c1noc(CCC(=O)Nc2cccc(C(F)(F)F)c2)n1`: the GFP response vs DMSO is 98.5%.

With `Nc1cccnc1S(=O)(=O)c1ccccc1`, the GFP response vs DMSO stood at 100%.

On to `O=C(O)CCc1ccc(-c2ccccc2)o1`, for which the GFP response vs DMSO is 96.4%.

On to `Nc1nc(SCC(=O)Nc2cc(C(F)(F)F)ccc2N2CCOCC2)n[nH]1`, for which the GFP response vs DMSO is 97.9%.

`Cc1ncc2c(n1)-c1cc(F)ccc1SC2` registered a GFP response vs DMSO of 103%.

`Cc1ccc2c(c1)c(/C=C/c1cc[n+](C)cc1)c(C)n2C` yielded a GFP response vs DMSO of 108%.

In the case of `COc1ccc(CCNC2=C(Cl)C(=O)N(CCc3ccc(OC)c(OC)c3)C2=O)cc1OC`, the GFP response vs DMSO came to 99.3%.

The compound `Cc1cccc(NC(=S)NCC23C=CC(O2)C2C(=O)N(c4ccc(Cl)cc4)C(=O)C23)c1` (stereo not given) registered a GFP response vs DMSO of 99.8%.

With `O=C(CSc1nnc(-c2ccccn2)n1Cc1ccccc1)N1CCOCC1`, the GFP response vs DMSO was found to be 102%.

With `COc1ccc(-c2nc(-c3ccccc3OC)no2)cc1OC`, the GFP response vs DMSO worked out at 98.6%.

Another test in a line: yeast TOR pathway reporter LAP4-GFP change – cell-based, cherry picks, flow cytometry, mother/daughter gates, confirmation (AID 2271).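 Note: ratio of sample to DMSO plate mean so 100% equals DMSO level.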 Particulars: S. cerevisiae LAP4-GFP strain, 3 h, at 10 µM, stronger effect = higher value, 100 means same as DMSO control. In outline: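 System – GFP-fusion yeast strain · Amount – 0.2 OD600 cells · Buffer or medium – SC growth medium · Dosing – single test-compound dose, 10 µM final · Schedule – 3 h treatment at 30 °C with rotation · Detection – GFP by flow cytometry · Read-out – per-gate (all, mother, daughter) GFP response vs DMSO · Benchmarks – positive rapamycin (400 ng/mL), negative DMSO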
For the compound `Cc1cccn2c(=O)c(/C=C(\C#N)C(N)=O)c(N3CCN(Cc4ccc5c(c4)OCO5)CC3)nc12`, the GFP response relative to DMSO was 101% (inactive).

With `O=S(=O)(CCN(CCS(=O)(=O)C(F)(F)F)CC1CCCO1)C(F)(F)F` (stereo not given), the GFP response relative to DMSO is 219% (active).

Consider `COc1cc(NC(=O)C(C)C)ccc1NC(=O)c1cc2ccccc2o1`, for which the GFP response relative to DMSO is 92.6% (inactive).

Regarding `COc1cc(/C=C2/N=C(c3ccccc3)OC2=O)c(F)cc1OCc1ccccc1`, the GFP response relative to DMSO was 98.9% (inactive).

As for `Cc1cccc(C)c1OCCOC(=O)c1n[nH]c2ccccc12`, the GFP response relative to DMSO was 96.5% (inactive).

`Cc1ccc(/C=N\NC(=O)c2cc(OCC(F)(F)F)ccc2OCC(F)(F)F)cc1`: the GFP response relative to DMSO is 91.5% (inactive).

As for `CCOCCCNC(=O)/C(C#N)=C/c1ccc([N+](=O)[O-])o1`, the GFP response relative to DMSO is 212% (active).

For `O=c1[nH]c(CN2CCCCC2)nc2c1C1(CCCCC1)Cc1ccccc1-2`, the GFP response relative to DMSO was 98.7% (inactive).

Take `CSC1=NC(=O)/C(=C/c2ccc(SC)cc2)S1`: the GFP response relative to DMSO was 138% (inactive).

With `COC(=O)Nc1c(-c2ccccc2)nc2ccccn12`, the GFP response relative to DMSO is 107% (inactive).

For the compound `CCCc1[nH]nc2c1C(c1ccc(O)c(OC)c1)C(C#N)=C(N)O2` (stereo not given), the GFP response relative to DMSO is 92.6% (inactive).

Consider `CCc1ccc2c(c1)/C(=C/C(=O)c1cccs1)C(=O)N2`, for which the GFP response relative to DMSO was 178% (active).

`CCN(C(=O)c1ccccc1Cl)c1ccccc1`: the GFP response relative to DMSO is 107% (inactive).

For the compound `COCCNc1c(-c2ccc(O)cc2)nc2ccc(Cl)cn12`, the GFP response relative to DMSO is 99.2% (inactive).

In the case of `CC(C)(C)c1ccc(C(=O)N/N=C/c2cccc(Cl)c2)cc1`, the GFP response relative to DMSO was 100% (inactive).

Regarding `O=C(COC(=O)C1CCN(c2ccc(C(F)(F)F)cn2)CC1)Nc1cccc(F)c1`, the GFP response relative to DMSO was 102% (inactive).

For `COc1ccc(Cc2nnc(NC(=O)c3ccccc3F)s2)cc1`, the GFP response relative to DMSO is 101% (inactive).

Take `COC(=O)c1cccc(-n2c(CCC(=O)O)ccc2-c2cccs2)c1`: the GFP response relative to DMSO was 104% (inactive).

`CC(=O)Oc1ccc(/C=c2\sc3ncnn3c2=O)cc1`: the GFP response relative to DMSO was 123% (inactive).

Consider `CCNC(=O)c1c(O)c2cccc3c2n(c1=O)CC3`, for which the GFP response relative to DMSO is 103% (inactive).

Turning to `Cc1ccc(C(=O)NNC(=S)NC(=O)c2ccco2)cc1`, the GFP response relative to DMSO was 120% (inactive).

Take `CCOC(=O)c1sc(NC(=O)CN2C(=O)c3cccc4cccc(c34)C2=O)nc1C`: the GFP response relative to DMSO is 87.6% (inactive).

`Cc1ccc(NC(=O)c2ccccc2O)cc1`: the GFP response relative to DMSO is 100% (inactive).

As for `O=C(NCCN1CCOCC1)c1ccc(CS(=O)(=O)Cc2ccccc2F)o1`, the GFP response relative to DMSO is 98.6% (inactive).

Take `Cc1ccc(-n2nnnc2C(Cl)(Cl)c2nnnn2-c2ccc(C)cc2)cc1`: the GFP response relative to DMSO was 136% (inactive).

For the compound `COc1ccc(CC(=O)Oc2ccccc2C)cc1`, the GFP response relative to DMSO was 100% (inactive).

For `Cc1ccc(S(=O)(=O)N(Cc2ccccc2)Cc2ccco2)cc1`, the GFP response relative to DMSO was 87.8% (inactive).

Take `Cc1cc(NC(=O)c2cccnc2Cl)ccc1NC(=O)c1cc2ccccc2o1`: the GFP response relative to DMSO was 103% (inactive).

Turning to `Cc1ccc(NC(=O)CCCSc2nc3ccccc3[nH]2)cc1`, the GFP response relative to DMSO was 96.1% (inactive).

`Cc1ccc(C(=O)Sc2cccccc2=O)cc1`: the GFP response relative to DMSO was 313% (active).

As to `COc1ccccc1-c1noc(CCC(=O)Nc2cccc(C(F)(F)F)c2)n1`, the GFP response relative to DMSO is 102% (inactive).

As for `Nc1cccnc1S(=O)(=O)c1ccccc1`, the GFP response relative to DMSO was 93.8% (inactive).

Turning to `O=C(O)CCc1ccc(-c2ccccc2)o1`, the GFP response relative to DMSO was 139% (inactive).

With `Nc1nc(SCC(=O)Nc2cc(C(F)(F)F)ccc2N2CCOCC2)n[nH]1`, the GFP response relative to DMSO was 101% (inactive).

In the case of `Cc1ncc2c(n1)-c1cc(F)ccc1SC2`, the GFP response relative to DMSO is 87.6% (inactive).

`Cc1ccc2c(c1)c(/C=C/c1cc[n+](C)cc1)c(C)n2C`: the GFP response relative to DMSO is 178% (active).

With `COc1ccc(CCNC2=C(Cl)C(=O)N(CCc3ccc(OC)c(OC)c3)C2=O)cc1OC`, the GFP response relative to DMSO is 100% (inactive).

For the compound `Cc1cccc(NC(=S)NCC23C=CC(O2)C2C(=O)N(c4ccc(Cl)cc4)C(=O)C23)c1` (stereo not given), the GFP response relative to DMSO is 103% (inactive).

`O=C(CSc1nnc(-c2ccccn2)n1Cc1ccccc1)N1CCOCC1`: the GFP response relative to DMSO is 105% (inactive).

As for `COc1ccc(-c2nc(-c3ccccc3OC)no2)cc1OC`, the GFP response relative to DMSO was 102% (inactive).
